Reference: ChEMBL document CHEMBL1128319, “Cyclosporin analogs modified in the 3,7,8-positions: substituent effects on peptidylprolyl isomerase inhibition and immunosuppressive activity are nonadditive” (J Med Chem, 1995)

Key:
Jurkat = test: The compound was tested in vitro for inhibition of IL-2 release stimulated with PMA/ionomycin by Jurkat cells.; format: functional, cell-based; conditions: Homo sapiens
Method in brief: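 Jurkat cells at 2 × 10⁵/mL in RPMI-10 (10% heat-inactivated calf serum) with serial compound dilutions, stimulated with PMA 1000 ng/mL plus ionomycin 125 ng/mL, incubated overnight. IL-2 in supernatants quantified by ELISA.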

Mus musculus = organism: Mus musculus; test: The compound was tested in vitro for inhibition of proliferation in BDF1 mouse spleen cells stimulated with concanavalin A (ConA).; format: functional
Method in brief: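 BDF1 mouse spleen cells, 5 × 10⁶/mL in RPMI-10, given compound dilutions and Con A 5 μg/mL. Cultured 72 h at 37 °C, 5% CO₂, with [³H]thymidine 0.5 μCi over the last 16 h. Incorporated radioactivity counted by scintillation. Quadruplicate means used; viability checked by trypan blue. IC50 derived.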

| IC50 (Jurkat) | SMILES | IC50 (Mus musculus) |
| --- | --- | --- |
| 0.012 µM | C/C=C/C[C@@H](C)[C@@H](O)[C@H]1C(=O)N[C@@H](CC)C(=O)N(C)CC(=O)N(C)[C@@H](CC(C)C)C(=O)N[C@@H](C(C)C)C(=O)N(C)C(CC(C)C)C(=O)N[C@@H](C)C(=O)N[C@H](C)C(=O)N(C)C(CC(C)C)C(=O)N(C)[C@@H](CC(C)C)C(=O)N(C)C(C(C)C)C(=O)N1C (single isomer, unassigned) [CYCLOSPORINE] | – |
| 0.107 µM | C/C=C/CC(C)[C@@H](O)[C@H]1C(=O)N[C@@H](CC)C(=O)N(C)CC(=O)N(C)[C@@H](CC(C)C)C(=O)N[C@@H](C(C)C)C(=O)N(C)[C@@H](CC(C)C)C(=O)N[C@@H](Cc2ccccc2)C(=O)N[C@H](C)C(=O)N(C)[C@@H](CC(C)C)C(=O)N(C)[C@@H](CC(C)C)C(=O)N(C)[C@@H](C(C)C)C(=O)N1C (some centres not stated) | 0.248 µM |
| 0.021 µM | C/C=C/CC(C)[C@@H](O)[C@H]1C(=O)N[C@@H](CC)C(=O)N(C)CC(=O)N(C)[C@@H](CC(C)C)C(=O)N[C@@H](C(C)C)C(=O)N(C)[C@@H](CC(C)C)C(=O)N[C@@H](Cc2ccccc2)C(=O)N[C@H](CO)C(=O)N(C)[C@@H](CC(C)C)C(=O)N(C)[C@@H](CC(C)C)C(=O)N(C)[C@@H](C(C)C)C(=O)N1C (some centres not stated) | 0.105 µM |
| 0.062 µM | C/C=C/CC(C)C(O)[C@H]1C(=O)N[C@@H](CC)C(=O)N(C)[C@H](C)C(=O)N(C)[C@@H](CC(C)C)C(=O)N[C@@H](C(C)C)C(=O)N(C)[C@@H](CC(C)C)C(=O)N[C@@H](Cc2ccccc2)C(=O)N[C@H](C)C(=O)N(C)[C@@H](CC(C)C)C(=O)N(C)[C@@H](CC(C)C)C(=O)N(C)[C@@H](C(C)C)C(=O)N1C (some centres not stated) | 0.142 µM |
